Drawing on PubChem BioAssay AID651708 (Sanford-Burnham Center for Chemical Genomics, 2012), this text covers IC50 for ten molecules.

Assay in all cases: GPCR panel antagonist activity incl. apelin receptor – cell-based, CHO-K1 PathHunter beta-arrestin, luminescence, set 3, selectivity assay for CXCR6 antagonist project, profiling panel (AID 651708)
The target in test [1] is C-X-C chemokine receptor type 6 (Homo sapiens) (UniProt O00574). Particulars: antagonist mode. The method, boiled down: (§1)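 Signal: β-arrestin recruitment luminescence; test system: CHO-K1 PathHunter β-arrestin cell lines for APJ, CCR6 or CXCR6; also added: APJ 10 nM Apelin-13, CCR6 14 nM CCL20, CXCR6 CXCL16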
Test [2] addresses Apelin receptor (Homo sapiens) (UniProt P35414). The settings on record: antagonist mode, APJ; for IC50: mean of runs. The method, boiled down: as §1
In test [3] the target is C-C chemokine receptor type 6 (Homo sapiens) (UniProt P51684). Particulars: antagonist mode; for IC50: CCR6, mean of runs. A digest of the protocol: as §1

pIC50: −log10 of the molar value. Active and inactive are the calls of the source.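 How the source made its calls: active means compound with IC50 above 30 µM at both the APJ and CCR6 off-target receptors, and at most 10 µM at CXCR6; inactive means the rest.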

Chain of C-X-C chemokine receptor type 6 (Homo sapiens) (O00574 whole entry, looked up): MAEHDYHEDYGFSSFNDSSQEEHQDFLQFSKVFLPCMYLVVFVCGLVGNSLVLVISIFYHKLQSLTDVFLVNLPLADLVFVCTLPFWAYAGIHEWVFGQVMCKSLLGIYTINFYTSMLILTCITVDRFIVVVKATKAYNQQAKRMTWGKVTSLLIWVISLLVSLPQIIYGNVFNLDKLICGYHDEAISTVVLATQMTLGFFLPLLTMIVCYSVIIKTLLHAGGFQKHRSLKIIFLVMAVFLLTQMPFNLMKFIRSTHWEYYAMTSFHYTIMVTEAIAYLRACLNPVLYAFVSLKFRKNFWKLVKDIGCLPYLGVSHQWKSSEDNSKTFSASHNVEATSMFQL
Chain of C-C chemokine receptor type 6 (Homo sapiens) (P51684 whole entry, looked up): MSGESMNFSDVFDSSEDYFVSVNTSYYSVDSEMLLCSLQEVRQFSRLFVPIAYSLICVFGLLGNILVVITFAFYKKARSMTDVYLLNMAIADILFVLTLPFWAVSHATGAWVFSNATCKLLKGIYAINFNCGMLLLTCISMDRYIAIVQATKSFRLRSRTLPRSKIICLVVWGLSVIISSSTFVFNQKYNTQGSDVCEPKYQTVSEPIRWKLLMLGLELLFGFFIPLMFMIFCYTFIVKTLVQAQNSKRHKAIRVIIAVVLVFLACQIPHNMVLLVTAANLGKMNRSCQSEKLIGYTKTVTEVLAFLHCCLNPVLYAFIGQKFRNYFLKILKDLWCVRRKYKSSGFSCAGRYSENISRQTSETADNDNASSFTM
Chain of Apelin receptor (Homo sapiens) (P35414 whole entry, looked up): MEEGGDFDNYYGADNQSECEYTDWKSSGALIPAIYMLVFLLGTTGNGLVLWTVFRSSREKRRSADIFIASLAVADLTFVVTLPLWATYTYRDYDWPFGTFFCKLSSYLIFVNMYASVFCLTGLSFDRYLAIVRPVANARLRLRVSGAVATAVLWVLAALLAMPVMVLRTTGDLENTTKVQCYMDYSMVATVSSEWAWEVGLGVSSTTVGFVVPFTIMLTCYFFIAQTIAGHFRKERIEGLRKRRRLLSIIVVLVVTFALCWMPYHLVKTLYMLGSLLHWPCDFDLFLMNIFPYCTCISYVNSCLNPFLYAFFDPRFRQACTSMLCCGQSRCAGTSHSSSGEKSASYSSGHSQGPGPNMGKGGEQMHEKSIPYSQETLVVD

For `O=C(CN1C2CCCC1CC(NC(=O)c1ccc3c(c1)OCO3)C2)Nc1ccccc1` (centres undefined), the IC50 is > 79 µM (inactive) in test [1] (CXCR6, mean of runs); > 79 µM (inactive) in test [2]; > 79 µM (inactive) in test [3]. The pIC50 in test [1] (CXCR6, run 1) was under 4.10; in test [1] (CXCR6, run 2), under 4.10; in test [2] (run 1), under 4.10; in test [2] (run 2) it was under 4.10; in test [3] (CCR6, run 1), under 4.10; in test [3] (CCR6, run 2), under 4.10.

On to `COc1cccc(C(=O)NC2CC3CCCC(C2)N3CC(=O)Nc2ccc(Cl)cc2)c1` (centres undefined), for which the IC50 was > 79 µM (inactive) in test [1] (CXCR6, mean of runs); > 79 µM (inactive) in test [2]; > 79 µM (inactive) in test [3]. The pIC50 in test [1] (CXCR6, run 1) was under 4.10; in test [1] (CXCR6, run 2), under 4.10; in test [2] (run 1) it was under 4.10; in test [2] (run 2) it was under 4.10; in test [3] (CCR6, run 1) it was under 4.10; in test [3] (CCR6, run 2), under 4.10.

Regarding `COc1ccc(NC(=O)CN2C3CCCC2CC(NC(=O)c2ccc(OC)c(OC)c2)C3)cc1` (centres undefined), the IC50 in test [1] (CXCR6, mean of runs) was > 79 µM (inactive); in test [3] it was > 79 µM (inactive). The pIC50 is under 4.10 in test [1] (CXCR6, run 1); under 4.10 in test [1] (CXCR6, run 2); under 4.10 in test [2] (run 1); 6.51 in test [2] (run 2); under 4.10 in test [3] (CCR6, run 1); under 4.10 in test [3] (CCR6, run 2).

Regarding `COc1ccc(NC(=O)CN2C3CCCC2CC(NC(=O)c2cc(OC)c(OC)c(OC)c2)C3)cc1` (centres undefined), the IC50 entry in test [1] (CXCR6, mean of runs) is “inactive”. Also, the pIC50 is 4.91 in test [1] (CXCR6, run 1); 4.58 in test [1] (CXCR6, run 2); under 4.10 in test [2] (run 1); under 4.10 in test [2] (run 2); under 4.10 in test [3] (CCR6, run 1); under 4.10 in test [3] (CCR6, run 2). In addition, the IC50 in test [2] and in test [3] was > 79 µM (inactive) in each case.

With `COc1ccc(C(=O)NC2CC3CCCC(C2)N3CC(=O)Nc2ccccc2)cc1` (centres undefined), the IC50 in test [1] (CXCR6, mean of runs) was > 79 µM (inactive); in test [2], > 79 µM (inactive); in test [3], > 79 µM (inactive). Besides, the pIC50 in test [1] (CXCR6, run 1) is under 4.10; in test [1] (CXCR6, run 2), under 4.10; in test [2] (run 1), under 4.10; in test [2] (run 2) it was under 4.10; in test [3] (CCR6, run 1), under 4.10; in test [3] (CCR6, run 2) it was under 4.10.

For the molecule `O=C(CN1C2CCCC1CC(NC(=O)c1ccc3c(c1)OCO3)C2)Nc1ccc(F)cc1` (centres undefined), the IC50 in test [1] (CXCR6, mean of runs) is > 79 µM (inactive); in test [2] it was > 79 µM (inactive); in test [3] it was > 79 µM (inactive). In addition, the pIC50 in test [1] (CXCR6, run 1) was under 4.10; in test [1] (CXCR6, run 2), under 4.10; in test [2] (run 1), under 4.10; in test [2] (run 2) it was under 4.10; in test [3] (CCR6, run 1), under 4.10; in test [3] (CCR6, run 2) it was under 4.10.

In the case of `COc1ccc(C(=O)NC2CC3CCCC(C2)N3CC(=O)Nc2ccccc2)cc1OC` (centres undefined), the IC50 is > 79 µM (inactive) in test [1] (CXCR6, mean of runs); > 79 µM (inactive) in test [2]; > 79 µM (inactive) in test [3]. The pIC50 in test [1] (CXCR6, run 1) was under 4.10; in test [1] (CXCR6, run 2), under 4.10; in test [2] (run 1) it was under 4.10; in test [2] (run 2), under 4.10; in test [3] (CCR6, run 1), under 4.10; in test [3] (CCR6, run 2), under 4.10.

For the molecule `COc1ccc(NC(=O)CN2C3CCCC2CC(NC(=O)c2ccc4c(c2)OCO4)C3)cc1` (centres undefined), the IC50 in test [1] (CXCR6, mean of runs) was > 79 µM (inactive); in test [2], > 79 µM (inactive); in test [3], > 79 µM (inactive). Also, the pIC50 in test [1] (CXCR6, run 1) is under 4.10; in test [1] (CXCR6, run 2) it was under 4.10; in test [2] (run 1), under 4.10; in test [2] (run 2), under 4.10; in test [3] (CCR6, run 1), under 4.10; in test [3] (CCR6, run 2), under 4.10.

For the molecule `COc1cccc(C(=O)NC2CC3CCCC(C2)N3CC(=O)Nc2ccc(F)cc2)c1` (centres undefined), the IC50 in test [1] (CXCR6, mean of runs) is > 79 µM (inactive); in test [2], > 79 µM (inactive); in test [3], > 79 µM (inactive). Also, the pIC50 in test [1] (CXCR6, run 1) is under 4.10; in test [1] (CXCR6, run 2), under 4.10; in test [2] (run 1), under 4.10; in test [2] (run 2), under 4.10; in test [3] (CCR6, run 1) it was under 4.10; in test [3] (CCR6, run 2) it was under 4.10.

In the case of `COc1cc(C(=O)NC2CC3CCCC(C2)N3CC(=O)Nc2ccc(C)cc2)cc(OC)c1OC` (centres undefined), the pIC50 in test [1] (CXCR6, mean of runs) is 5.24; in test [1] (CXCR6, run 1), 5.27; in test [1] (CXCR6, run 2) it was 5.22; in test [2] (run 1), under 4.10; in test [2] (run 2), under 4.10; in test [3] (CCR6, run 1), under 4.10. In test [3] (CCR6, run 2), this molecule gave a pIC50 of under 4.10. The IC50 in test [2] and in test [3] was > 79 µM (inactive) in each case.

As a reminder, the IC50 is the midpoint of a concentration-inhibition curve. One may read the pIC50 as the negative decadic logarithm of the IC50, by convention in mol/L.
